Experimental data of several laboratories.
Read-out: cell growth or viability

Compound	cell line	technique	time	IC50
O=c1c2cc(Cl)cc(Cl)c2nc(NNc2cccc(Cl)c2)n1-c1ccccc1	SW480	MTT	48 h	> 200 µM
COc1cccc2c1C(=O)c1c(O)c3c(c(O)c1C2=O)C[C@@](O)(C(=O)CO)C[C@@H]3O[C@H]1C[C@H](N)[C@H](O)[C@H](C)O1	SW480	MTT	48 h	0.09 µM
CCCN1CC(Oc2ccc([C@@H]3c4[nH]c5ccccc5c4C[C@@H](C)N3CC(C)(C)F)cc2)C1	CAMA-1			0.126 µM
Cc1ccc(NNc2nc3ccc(Br)cc3c(=O)n2-c2ccccc2)cc1	SW480	MTT	48 h	85.4 µM
O=P1(C2CCCCC2)CCCCC1	SW480	MTT	72 h	5.1 µM
CCOc1cc2ncc(C#N)c(Nc3ccc(OCc4ccccn4)c(Cl)c3)c2cc1NC(=O)/C=C/CN(C)C	NCI-N87	ATP luminescence		0.0185 µM
O=C(NO)c1ccc(Cn2cnc3c(Nc4ccc(F)c(Cl)c4)ncnc32)cc1	MM1.S	MTT	72 h	2.69 µM
COc1cccc2c1C(=O)c1c(O)c3c(c(O)c1C2=O)C[C@@](O)(C(=O)CO)C[C@@H]3O[C@H]1C[C@H](N)[C@H](O)[C@H](C)O1	SW480	MTT	72 h	0.75 µM
COc1c(Cl)cccc1Nc1c(-c2ccncc2OC[C@@H]2COCCO2)[nH]c2c1C(=O)NCC2	NCI-N87	ATP luminescence		0.0127 µM
O=C(NO)c1ccc(Cn2cnc3c(Nc4ccc(Cl)cc4)ncnc32)cc1	MM1.S	MTT	72 h	2.64 µM
CN1CCC(NC2CCc3[nH]c4c(C(N)=O)ccc(-c5ccccc5Cl)c4c3C2)CC1 (stereo not shown)	HGC-27		96 h	0.00961 µM
C=C1CC[C@@H]2[C@](C)(CO)[C@H](O)CC[C@@]2(C)[C@@H]1C/C=C1/C(=O)OC[C@H]1O	SW480	MTT	48 h	4.48 µM
O=C(NO)Nc1nc2ccc(Br)cc2c(=O)n1-c1ccccc1	SW480	MTT	48 h	> 200 µM
COc1ccc(Nc2ncnc3c2ncn3Cc2ccc(C(=O)Nc3ccccc3N)cc2)cc1	MM1.S	MTT	72 h	15.8 µM
O=C(NO)Nc1nc2c(Cl)cc(Cl)cc2c(=O)n1-c1ccccc1	SW480	MTT	48 h	> 200 µM
Cc1c(C)c2c(c(C)c1O)CCC(C)(COc1ccc(CC3SC(=O)NC3=O)cc1)O2 (stereo not shown)	THLE-2	MTT		16.3 µM
NNc1nc2ccc(Br)cc2c(=O)n1-c1ccc(Cl)cc1	SW480	MTT	48 h	10.9 µM
Nc1ccccc1NC(=O)c1ccc(Cn2cnc3c(Nc4ccc(Br)cc4F)ncnc32)cc1	MM1.S	MTT	72 h	1.47 µM
NNc1nc2c(Cl)cc(Cl)cc2c(=O)n1-c1ccccc1	SW480	MTT	48 h	> 200 µM
O=P1(c2ccccc2)CCCCC1	SW480	MTT	72 h	> 100 µM
NNc1nc2c(Cl)cc(Cl)cc2c(=O)n1-c1ccc(Cl)cc1	SW480	MTT	48 h	> 200 µM
Cc1cc2c(C(N)=O)cccc2n1-c1nc2c(c(NCc3ccccc3)n1)CCCN2	MM1.S		72 h	0.7 µM
